Results on 16 molecules are retold here after ChEMBL document CHEMBL1641429, “Synthesis and xanthine oxidase inhibitory activity of 7-methyl-2-(phenoxymethyl)-5H-[1,3,4]thiadiazolo[3,2-a]pyrimidin-5-one derivatives” (Bioorg Med Chem, 2011).

The structures appear in SMILES notation.

A short description of assay [1]: Inhibition of microbial xanthine oxidase by spectrophotometry. The essentials:
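Enzyme source: for line 2, supernatant of centrifuged rat liver homogenate stored at −80 °C; for line 1, commercial microbial XO run the same way. Mix of 50 mM potassium phosphate pH 7.5, 0.3 mM EDTA and enzyme. Reaction started with xanthine substrate plus test compound. Protein by Lowry, BSA standard.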

Assay [2] addresses Xanthine dehydrogenase/oxidase (Rattus norvegicus, UniProt P22985). Nature of the assay: Inhibition of rat liver xanthine oxidase by spectrophotometry. The gist of the method: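 Enzyme source: for line 2, supernatant of centrifuged rat liver homogenate stored at −80 °C; for line 1, commercial microbial XO run the same way. Mix of 50 mM potassium phosphate pH 7.5, 0.3 mM EDTA and enzyme. Reaction started with xanthine substrate plus test compound. Uric acid read at 292 nm at 10 min intervals, ambient temperature. % inhibition versus control without compound; triplicates. Protein by Lowry, BSA standard.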

For assay [3], the target named is Xanthine dehydrogenase/oxidase (Bos taurus, UniProt P80457). Nature of the assay: Inhibition of bovine milk xanthine oxidase by spectrophotometry.
Xanthine dehydrogenase/oxidase (Bos taurus, UniProt P80457), sequence (P80457 whole entry): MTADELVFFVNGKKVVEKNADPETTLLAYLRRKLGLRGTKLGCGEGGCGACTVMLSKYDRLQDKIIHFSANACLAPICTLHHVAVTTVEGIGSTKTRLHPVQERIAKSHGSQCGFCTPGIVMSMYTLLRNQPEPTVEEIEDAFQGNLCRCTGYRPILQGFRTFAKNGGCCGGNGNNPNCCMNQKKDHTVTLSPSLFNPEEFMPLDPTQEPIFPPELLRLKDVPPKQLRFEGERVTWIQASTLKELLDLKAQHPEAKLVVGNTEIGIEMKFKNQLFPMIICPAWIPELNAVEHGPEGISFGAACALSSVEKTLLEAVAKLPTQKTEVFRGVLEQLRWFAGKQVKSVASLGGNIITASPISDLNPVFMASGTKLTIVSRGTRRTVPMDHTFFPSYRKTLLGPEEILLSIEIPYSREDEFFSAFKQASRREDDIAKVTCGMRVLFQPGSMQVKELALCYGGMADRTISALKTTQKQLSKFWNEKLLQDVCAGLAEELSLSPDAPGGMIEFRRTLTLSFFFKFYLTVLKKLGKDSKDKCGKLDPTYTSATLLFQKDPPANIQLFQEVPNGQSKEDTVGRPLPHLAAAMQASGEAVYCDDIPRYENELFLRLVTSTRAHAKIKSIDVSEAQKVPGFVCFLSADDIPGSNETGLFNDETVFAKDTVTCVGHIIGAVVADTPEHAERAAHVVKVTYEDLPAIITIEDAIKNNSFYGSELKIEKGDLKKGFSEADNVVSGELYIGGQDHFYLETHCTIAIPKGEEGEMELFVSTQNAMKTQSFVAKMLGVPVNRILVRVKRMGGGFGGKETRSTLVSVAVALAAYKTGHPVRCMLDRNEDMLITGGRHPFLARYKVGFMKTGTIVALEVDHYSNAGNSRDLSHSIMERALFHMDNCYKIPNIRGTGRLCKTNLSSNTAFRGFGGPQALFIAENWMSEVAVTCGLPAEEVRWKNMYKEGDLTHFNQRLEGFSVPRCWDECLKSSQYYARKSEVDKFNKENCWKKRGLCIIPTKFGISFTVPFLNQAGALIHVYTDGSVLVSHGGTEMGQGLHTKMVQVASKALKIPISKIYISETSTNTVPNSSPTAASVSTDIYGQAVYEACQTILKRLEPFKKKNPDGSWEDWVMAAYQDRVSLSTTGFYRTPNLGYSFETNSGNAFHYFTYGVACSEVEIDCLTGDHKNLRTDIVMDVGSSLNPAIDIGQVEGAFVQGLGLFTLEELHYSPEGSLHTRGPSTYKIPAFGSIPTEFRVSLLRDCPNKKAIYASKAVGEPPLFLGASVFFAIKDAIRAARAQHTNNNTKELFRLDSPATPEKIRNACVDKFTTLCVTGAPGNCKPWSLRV

Xanthine dehydrogenase/oxidase (Rattus norvegicus, UniProt P22985), sequence (P22985 whole entry): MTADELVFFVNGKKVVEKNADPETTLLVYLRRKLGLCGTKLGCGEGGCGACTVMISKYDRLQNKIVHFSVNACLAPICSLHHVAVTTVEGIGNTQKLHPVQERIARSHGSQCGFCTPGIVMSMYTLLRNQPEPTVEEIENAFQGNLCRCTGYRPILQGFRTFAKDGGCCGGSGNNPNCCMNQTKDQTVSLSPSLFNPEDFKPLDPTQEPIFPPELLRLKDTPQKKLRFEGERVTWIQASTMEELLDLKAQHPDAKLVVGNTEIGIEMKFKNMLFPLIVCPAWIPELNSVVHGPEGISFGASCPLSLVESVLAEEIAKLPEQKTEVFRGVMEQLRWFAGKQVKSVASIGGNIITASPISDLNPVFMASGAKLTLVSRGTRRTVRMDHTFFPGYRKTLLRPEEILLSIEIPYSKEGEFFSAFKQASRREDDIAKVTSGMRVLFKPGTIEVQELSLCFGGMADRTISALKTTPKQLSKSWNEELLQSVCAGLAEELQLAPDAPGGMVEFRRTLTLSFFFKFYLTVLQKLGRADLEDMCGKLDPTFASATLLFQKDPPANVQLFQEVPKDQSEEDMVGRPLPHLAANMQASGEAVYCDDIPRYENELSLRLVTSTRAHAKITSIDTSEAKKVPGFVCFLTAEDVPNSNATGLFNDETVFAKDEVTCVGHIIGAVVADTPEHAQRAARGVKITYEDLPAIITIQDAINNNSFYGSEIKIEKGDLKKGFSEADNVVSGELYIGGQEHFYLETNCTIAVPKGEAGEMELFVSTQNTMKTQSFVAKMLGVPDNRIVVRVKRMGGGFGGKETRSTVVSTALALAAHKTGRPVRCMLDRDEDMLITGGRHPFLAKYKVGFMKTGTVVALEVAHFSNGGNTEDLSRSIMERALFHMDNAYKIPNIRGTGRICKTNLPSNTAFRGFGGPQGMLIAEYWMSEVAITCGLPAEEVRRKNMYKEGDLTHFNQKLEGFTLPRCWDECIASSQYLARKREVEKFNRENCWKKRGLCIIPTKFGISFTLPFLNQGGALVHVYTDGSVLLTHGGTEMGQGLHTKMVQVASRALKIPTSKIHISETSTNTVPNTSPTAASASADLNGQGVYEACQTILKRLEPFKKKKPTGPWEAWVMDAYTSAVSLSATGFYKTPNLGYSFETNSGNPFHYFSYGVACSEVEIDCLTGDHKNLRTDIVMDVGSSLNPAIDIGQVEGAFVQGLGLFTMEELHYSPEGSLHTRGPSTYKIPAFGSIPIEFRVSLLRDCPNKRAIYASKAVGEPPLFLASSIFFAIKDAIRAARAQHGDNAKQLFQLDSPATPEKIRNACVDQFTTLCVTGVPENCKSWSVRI

`Cc1cc(=O)n2nc(COc3ccc(Cl)cc3)sc2n1`: the 50% inhibitory concentration (IC50) stood at 423 nM in assay [1], 449 nM in assay [2] and 461 nM in assay [3].

As to `COc1ccc(OCc2nn3c(=O)cc(C)nc3s2)cc1`, the IC50 in assay [1] turned out to be 269 nM; in assay [2] it was 289 nM; in assay [3], 269 nM.

As for `Cc1cc(=O)n2nc(COc3ccccc3Br)sc2n1`, the IC50 in assay [2] was found to be 413 nM; in assay [3], 603 nM.

As for `Cc1cc(=O)n2nc(COc3ccccc3C)sc2n1`, the IC50 was 346 nM in assay [1], 362 nM in assay [2] and 326 nM in assay [3].

On to `Cc1cc(=O)n2nc(COc3ccccc3Cl)sc2n1`, for which the IC50 is 1820 nM in assay [1], 1830 nM in assay [2] and 1650 nM in assay [3].

For the molecule `Cc1cc(=O)n2nc(COc3ccc(Cl)c(C)c3)sc2n1`, the IC50 turned out to be 596 nM in assay [1], 623 nM in assay [2] and 634 nM in assay [3].

As for `Cc1cccc(OCc2nn3c(=O)cc(C)nc3s2)c1`, the values for the IC50 in assay [1], in assay [2] and in assay [3] were 1110 nM, 1070 nM and 1030 nM, respectively.

`Cc1cc(=O)n2nc(COc3ccc(F)cc3)sc2n1` came in with an IC50 in assay [1] of 2240 nM. In other words, the single-digit micromolar range.

With `Cc1cc(=O)n2nc(COc3ccc([N+](=O)[O-])cc3)sc2n1`, the IC50 was 2030 nM in assay [2] and 2500 nM in assay [3].

For `Cc1ccc(OCc2nn3c(=O)cc(C)nc3s2)c(C)c1`, the IC50 in assay [1] was 1730 nM; in assay [2] it was 1760 nM; in assay [3], 1800 nM.

For the molecule `Cc1cc(=O)n2nc(COc3ccccc3F)sc2n1`, half-maximal inhibition in assay [2] (IC50) was put at 590 nM. That is a sub-micromolar value.

For the molecule `Cc1ccc(OCc2nn3c(=O)cc(C)nc3s2)cc1`, the IC50 in assay [1] is 834 nM; in assay [2] it was 1020 nM.

In the case of `Cc1cc(=O)n2nc(COc3cccc(Cl)c3)sc2n1`, in assay [2], the IC50 was 6180 nM.

Take `Cc1cc(=O)n2nc(COc3cccc(Br)c3)sc2n1`: the midpoint of inhibition in assay [2], the IC50, lay at 2560 nM.

Regarding `Cc1cc(=O)n2nc(COc3cccc(F)c3)sc2n1`, the IC50 turned out to be 1660 nM in assay [1] and 1980 nM in assay [2].

Molecule `Cc1cc(=O)n2nc(COc3ccccc3)sc2n1` yielded an IC50 in assay [2] of 555 nM.

One may read the IC50 as the midpoint of a concentration-inhibition curve. Low readings indicate greater potency, high ones weaker potency.
